Bioassay records deposited in PubChem BioAssay by Sanford-Burnham Center for Chemical Genomics.
These entries were drawn from the full list.
Apaf1 activ = activates human Apaf-1 apoptosome | O14727 | Apaf-1 apoptosome caspase-3 activation, DEVD-Rh110 fluorescence; active compounds read low | activity change, negative = activation, % at 20 µM | hit rate 0.31% among 330,000 | AID 489031;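 active means activity change at or below -40% at 20 µM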
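Assay system – biochemical Apaf-1 apoptosome reconstitution · Medium – 20 mM HEPES buffer, pH 7.5, containing CHAPS and BSA · Incubation – 30 min preincubation, 50 min reaction, room temperature · Measured by – Caspase-3-released Rh110 fluorescence, 540 nm emission, 480 nm excitation · Read-out – Caspase-3 cleavage activity downstream of Apaf-1 activation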
Rh110 act interf = counter-screen for Apaf-1 activators: fluorescence interference; shares compounds with Apaf1 activ; Rh110 fluorescence interference, quenched caspase reaction, Ex480/Em540; fluorescence interference (activity change), % at 20 µM, hits read low; 980 tested, under 10 active; AID 504616;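 active means mean activity change at or below -40% when tested at 20 µM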
Apaf-1 act conf = Apaf-1 (human) activation, single-dose confirmed. hit rate 5% among 980. reconstituted apoptosome caspase-3 activity, DEVD-Rh110 fluorescence; active compounds read low. activity change, negative = activation, % at 20 µM. AID 504617. shares compounds with Apaf1 activ;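 active means mean activity change at or below -40%, meaning activation of 40% or more, at 20 µM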
Numbers without * were called inactive; / = no result shown.

SMILES | Apaf1 activ | Rh110 act interf | Apaf-1 act conf
C#CC(CC)(CC)NC(=O)/C=C/C(=O)O | -566* | 7 | 11
COCCN(C(=O)CSc1nc(N)cc(=O)[nH]1)c1c(N)n(Cc2ccccc2)c(=O)[nH]c1=O | 45 | / | /
COc1ccc(N)c2c1OCCC2=O | 87 | / | /
CC1=NN(c2ccc(C)cc2C)C(=O)C1C(c1ccccc1)C1C(=O)N(c2ccc(C)cc2C)N=C1C (stereo unspecified) | 67 | / | /
Cc1cc(C)n2nc(N)c(N=Nc3ccccc3)c2n1 | -4 | / | /
COc1cccc2sc3cc(C#CC4(O)CCCCC4)ccc3c(=O)c12 | 40 | / | /
O=C1C(N2CCOCC2)=C(n2nnc3ccccc32)C(=O)c2ccccc21 | 94 | / | /
Cc1ccc(C)n1-c1nnc(N2CCC(C(=O)NCCCN3CC(C)CC(C)C3)CC2)s1 (stereo unspecified) | -402* | 6 | 14
O=c1[nH]c(=O)c2nc3c4ccccc4c4ccccc4c3nc2[nH]1 | -43* | 6 | -19
O=C(C1CCCN(S(=O)(=O)c2cnc[nH]2)C1)N1CCN(Cc2ccccc2)CC1 (stereo unspecified) | 40 | / | /
O=C(NC1CC1)c1cc2ccccc2o1 | -363* | 1 | -1
Cc1ccc(-n2nc3ccc(NC(=O)C(C)C)cc3n2)cc1 | -152* | 5 | 7
Cc1cccc(NC(=O)CC2Nc3cccc4cccc(c34)NC2=O)c1 (stereo unspecified) | 71 | / | /
COC(=O)c1nn(-c2ccc(OC)cc2)c(=O)cc1NN | 42 | / | /
C#CCOCCOCCOCCNc1nc(N2CCOCC2)nc(N2CCN(C(=O)CCCCCCCCCCNC(=O)[C@H]([C@@H](C)CC)n3cc(CCCCN=C(N)N)nn3)CC2)n1 | 60 | / | /
CCN1CCN(CCNC(=O)c2cn(C(C)c3ccccc3F)nn2)CC1 (stereo unspecified) | -78* | 8 | 16
COc1cc(-c2ccc(Nc3ccccc3C(=O)O)c(OC)c2)ccc1Nc1ccccc1C(=O)O | 48 | / | /
CCCCC1=CC2=C(c3ccco3)C(=O)C(C)(OC(=O)c3ccc(OC)cc3)C(=O)C2=CN1C1CC1 (stereo unspecified) | 40 | / | /
O=C(COC(=O)c1cc(S(=O)(=O)N2CCc3ccccc3C2)ccc1Cl)NCc1ccco1 | 43 | / | /
CC1=NN(c2ccc(N)cc2)C(=O)C1 | 53 | / | /
COc1cc(/C=N/N=C(N)N)ccc1OCc1ccc(Cl)cc1 | 40 | / | /
COc1ccc(NC(=O)[C@@H]2[C@@H]3C(=O)N(C4CCCCC4)C(=O)[C@@H]3C3c4ccccc4C=CN32)cc1 (stereo partly specified) | 51 | / | /
S=c1nc[nH]c2nc[nH]c12 | 2 | / | /
O=C(/C=C/c1ccc(-c2ccccc2[N+](=O)[O-])o1)c1ccc(Br)cc1 | 49 | / | /
Cc1cc2cc(CNC(=O)Nc3cccc(Cl)c3)ccc2n1C | 49 | / | /
SMILES | Apaf1 activ | Rh110 act interf | Apaf-1 act conf
Cc1[nH]c(=O)[nH]c(=O)c1S(=O)(=O)Nc1ccc(F)cc1F | -265* | 4 | 7
COc1cccc(-c2cn3nc4c(nc3n2)CCCC4)c1 | 53 | / | /
CCN1CCN(Cc2ccc(NC(=O)c3cc(NC(=O)c4cc(-c5ccc(OC)cc5)n[nH]4)cc(OC)c3)cc2C(F)(F)F)CC1 | 56 | / | /
COc1cc(/C=C2\C(=O)N(CCC#N)N=C2C)c(Br)cc1OC(C)C | 79 | / | /
Cc1cc(SCC(=O)OC(C)C(=O)N(C)c2ccccc2)nc2ccccc12 (stereo unspecified) | -324* | -1 | 8
CC(C)(C)OC(=O)[C@H](Cc1ccccc1)NC(=O)c1nc[nH]c1C(=O)N[C@@H](CCCCN)C(=O)OC(C)(C)C | 51 | / | /
COc1ccc(/C(O)=C2/C(=O)C(=O)N(Cc3ccco3)C2c2cccs2)cc1 (stereo unspecified) | -64* | 7 | 13
CN(C)c1ccnc2c[cH-]cc12.[Fe].c1ccc(-[c-]2[c-](-c3ccccc3)[c-](-c3ccccc3)[c-](-c3ccccc3)[c-]2-c2ccccc2)cc1 (stereo unspecified) | 47 | / | /
COc1ccc(-c2oc3ccc(-c4cc(OC)c(OC)c(OC)c4)cc3c2-c2ccc(OC)cc2)cc1 | -211* | 6 | 1
Cc1nc(C(=O)NNC(=O)Nc2ccccc2)cs1 | 57 | / | /
O=C(NNc1cc(N2CCCC2)nc(N2CCCC2)n1)c1ccc([N+](=O)[O-])cc1 | 98 | / | /
O=C1N=C(N2CCN(Cc3ccccc3)CC2)S/C1=C/c1cccs1 | -408* | 11 | 20
COc1ccc(CCn2c(N)c(C#N)c3nc4ccccc4nc32)cc1OC | 60 | / | /
CCN(CC)CCOC(=O)c1ccc(NC(=O)CCCN2C(=O)S/C(=C/c3ccc(OC)cc3)C2=S)cc1 | 44 | / | /
COc1ccc(-c2cc(C)no2)cc1S(=O)(=O)N1CCOc2ccccc21 | -425* | 9 | 14
O=C(C[C@H]1C[C@H](C(=O)N2CCCCC2)[C@@]2(CCc3ccccc3)c3[nH]c4cc(-c5ccco5)ccc4c3CCN2C1=O)NCCN1CCOCC1 | 48 | / | /
O=C1C(NS(=O)(=O)c2cccs2)=C(N2CCN(c3cccc(Cl)c3)CC2)C(=O)c2ccccc21 | 58 | / | /
CC(C)Cn1c(N)c(C(=O)COC(=O)C2CCCCC2)c(=O)n(C)c1=O | 43 | / | /
COc1ccc(C(=O)C(Sc2nnc(C)c(=O)[nH]2)c2ccc(OC)cc2)cc1 (stereo unspecified) | -114* | 7 | 17
O=C(c1ccc(-c2cccc(C(F)(F)F)c2)o1)N1CCCC(C(F)(F)F)C1 (stereo unspecified) | 43 | / | /
CC(=O)N(/N=C1\Sc2ccccc2C1=O)c1ccc(C)cc1C | 43 | / | /
Cc1ccccc1NC(=O)NC1CCCCCCC1 | -63* | 4 | 6
COc1ccccc1N1CCN(C(=O)c2cc(C(C)(C)C)oc2C)CC1 | -380* | 4 | 7
COc1ccc2[nH]c3c(c2c1)CCN1C(=O)C(CC(=O)NCCC2=CCCCC2)C[C@H](C(=O)N2CCOCC2)[C@@]31CCC1CCCC1 (stereo partly specified) | 44 | / | /
O=C(CSc1ccc2nnc(CCNC(=O)c3ccccc3)n2n1)Nc1ccccc1 | -293* | 3 | -3
SMILES | Apaf1 activ | Rh110 act interf | Apaf-1 act conf
Cc1cccc2cc(C(c3nnnn3CC3CCCO3)N3CCc4ccccc4C3)c(=O)[nH]c12 (stereo unspecified) | 79 | / | /
Cn1nc(-c2ccc(Cl)cc2)nc2c(=O)n(C)c(=O)nc1-2 | 99 | / | /
COc1ccc(CN=Cc2[nH]c3ccc(Br)c(Cl)c3c2O)cc1 | 45 | / | /
CNC(=O)c1[nH]cnc1C(=O)Nc1ccc(C)cc1 | -205* | 4 | 5
COc1ccc(C(=O)NCCCNC(=O)c2cc3ccccc3[nH]2)cc1OC | -162* | 5 | 10
O=C(N/N=C\c1ccc(-c2ccccc2[N+](=O)[O-])o1)C1COc2cc3ccccc3cc2O1 (stereo unspecified) | 81 | / | /
Cc1ccc(-n2nc3ccc(N)cc3n2)cc1Cl | 96 | / | /
Cc1[nH]c(=O)[nH]c(=O)c1S(=O)(=O)N1CCN(c2ccccc2F)CC1 | -517* | 0 | -3
Cc1ccccc1NC(=O)C1CC(Cl)=CCC1C(=O)O (stereo unspecified) | -111* | 2 | 11
O=C1c2c(O)ccc(O)c2C(=O)c2c(NCCNCCO)ccc(NCCNCCO)c21 | 78 | / | /
COC(=O)C1=C(C)N(Cc2ccccc2)C(=NCc2ccccc2)N[C@H]1c1cccc(C(F)(F)F)c1 | 65 | / | /
CC(Cc1cccc(C(F)(F)F)c1)NCCOC(=O)c1ccccc1 (stereo unspecified) | 23 | / | /
COc1cccc2c1C(=O)c1c(O)c3c(c(O)c1C2=O)C[C@@](O)(C(=O)CO)C[C@@H]3O[C@H]1C[C@H](N)[C@@H](O)[C@H](C)O1 | 56 | / | /
O=C(Cc1cc(=O)[nH][nH]1)N/N=C/c1c(Cl)cccc1Cl | 64 | / | /
CCN1CCN(CCCNC(=O)c2ccc(/C=C3/Oc4ccccc4N(Cc4cccc(C)c4)C3=O)cc2)CC1 | 47 | / | /
Cc1c(C(=O)N(CCc2ccccc2)Cc2ccccc2)cccc1[N+](=O)[O-] | 41 | / | /
